Experimental data reported in article PMC12690059 (Dose-Response, 2025).
Like-named read-outs stand apart in the source and are kept apart here. Each block holds one compound with its values, some of them ahead of it.

What was measured:
[1] = tested on: Nrf2/HO-1 and Casp-3 pathways; assay: In vivo mechanistic validation using pathway inhibitors; design: species or system Sprague-Dawley (SD) rats; conditions: for Effect on P.indicus-induced reduction in serum cTn-T: ML385 30 mg/kg or Z-DEVD-FMK 1 mg/kg i.p. before P. indicus 54 mg/kg + ISO; for Intrinsic cardiotoxicity of inhibitor: control experiments
Procedure, shortened: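 Rats (n = 8/group) received the test extract at 54 mg/kg p.o. on days 1-14 and ISO 85 mg/kg s.c. on days 7-14. An Nrf2 inhibitor (30 mg/kg) or a caspase-3 inhibitor (1 mg/kg) was given i.p. 30 min before each gavage; an ISO + vehicle group was included. Inhibition was checked by myocardial HO-1/cleaved caspase-3 western blot. Myocardial SOD and MDA (homogenate, ELISA) and serum cTn-T were measured.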

[2] = type: in vivo, Sprague-Dawley rats
Procedure, shortened: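 Healthy SD rats (n = 6) received a single oral dose of extract at 54 mg/kg. Tail-vein blood (0.3 mL) was taken at 0, 0.25, 0.5, 1, 2, 4, 8, 12 and 24 h; plasma was stored at −80°C. Marker compounds were measured by validated HPLC-DAD (C18, 35°C, 0.1% formic acid water/methanol gradient).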

[3] = tested on: ISO-induced myocardial ischemia; assay: ECG monitoring; type: in vivo, Sprague-Dawley (SD) rats; conditions: propranolol 30 mg/kg oral 14 days
Procedure, shortened: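 Male SD rats (n = 10/group) were dosed orally for 14 days, with ISO 85 mg/kg s.c. on days 7-14. Twenty-four hours after the last ISO, rats were anesthetized with 2% pentobarbital sodium (30 mg/kg i.p.) and fixed supine. Lead II ECG was recorded for 60 min for ST-segment and T-wave changes, QRS duration and VPB incidence.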

[4] = tested on: ISO-induced myocardial ischemia; assay: H&E histopathological score of myocardial tissue; type: in vivo, Sprague-Dawley (SD) rats; conditions: propranolol 30 mg/kg oral 14 days; ISO rats
Procedure, shortened: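 ISO model: SD rats, 14-day oral pretreatment, ISO 85 mg/kg s.c. on days 7-14. Hearts were fixed in 4% paraformaldehyde for 24 h, paraffin-embedded and cut at 4 μm. Sections were H&E-stained and examined by light microscopy for myocardial damage. Final scores were consensus evaluations.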

[5] = tested on: ISO-induced myocardial ischemia; assay: Cardiac index; type: in vivo, Sprague-Dawley (SD) rats; conditions: propranolol 30 mg/kg oral 14 days; vs ISO
Procedure, shortened: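 Male SD rats (200 ± 20 g, n = 10/group) received oral gavage daily for 14 days, with ISO 85 mg/kg s.c. on days 7-14, 30 min post-gavage. After ECG, hearts were excised, rinsed in pre-cooled saline, blotted dry and weighed. Cardiac index = heart weight/body weight, in mg/g.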

[6] = tested on: ISO-induced myocardial ischemia; assay: Masson's trichrome staining, myocardial fibrotic area; type: in vivo, Sprague-Dawley (SD) rats; conditions: propranolol 30 mg/kg oral 14 days; ISO rats
Procedure, shortened: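 ISO model: SD rats, 14-day oral pretreatment, ISO 85 mg/kg s.c. on days 7-14. Paraffin heart sections (4 μm) were deparaffinized and stained with Weigert's iron hematoxylin, then Biebrich scarlet-acid fuchsin, phosphomolybdic-phosphotungstic acid and aniline blue; collagen stains blue. Images were taken at 200x. Fibrosis was expressed as collagen-positive area as a percentage of total myocardial area.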

Bax = assay: Western blot of myocardial Bax; type: in vivo, Sprague-Dawley (SD) rats; conditions: propranolol 30 mg/kg oral 14 days; ISO rats; Control = 1.00
Bcl-2 = assay: Western blot of myocardial Bcl-2; type: in vivo, Sprague-Dawley (SD) rats; conditions: propranolol 30 mg/kg oral 14 days; ISO rats; Control = 1.00
Cleaved caspase-3 = assay: Western blot of myocardial cleaved caspase-3; type: in vivo, Sprague-Dawley (SD) rats; conditions: propranolol 30 mg/kg oral 14 days; ISO rats; Control = 1.00
Nrf2 = assay: Western blot of myocardial Nrf2; type: in vivo, Sprague-Dawley (SD) rats; conditions: propranolol 30 mg/kg oral 14 days; ISO rats; Control = 1.00
HO-1 = assay: Western blot of myocardial HO-1; type: in vivo, Sprague-Dawley (SD) rats; conditions: propranolol 30 mg/kg oral 14 days; ISO rats; Control = 1.00
[7] = Sprague-Dawley, rat, plasma, po, 54 mg/kg
[8] = rat plasma, single oral P. indicus extract 54 mg/kg, n = 6

Structure (SMILES): Cc1ccccc1C(=O)N1CCc2cc(-c3nc(NC(=O)Cc4ccc5c(c4)OCO5)sc3C)ccc21 [ML385]
Effect on P.indicus's antioxidant effect (SOD activity, MDA content) ([1]; ML385 30 mg/kg i.p. before P. indicus 54 mg/kg + ISO): nullified P.indicus’s antioxidant effect
Effect on P.indicus-induced reduction in serum cTn-T [1]: attenuated the P.indicus-induced reduction in serum cTn-T
Intrinsic cardiotoxicity of inhibitor [1]: ruled out intrinsic cardiotoxicity

Structure (SMILES): COC(=O)CC[C@H](NC(=O)[C@H](CC(=O)OC)NC(=O)OCc1ccccc1)C(=O)N[C@H](C(=O)N[C@@H](CC(=O)OC)C(=O)CF)C(C)C [Z-DEVD-FMK]
Effect on P.indicus-induced reduction in serum cTn-T [1]: attenuated the P.indicus-induced reduction in serum cTn-T
Effect on P.indicus suppression of cleaved caspase-3 (western blot) ([1]; Z-DEVD-FMK 1 mg/kg i.p. 30 min before each P. indicus gavage (54 mg/kg) + ISO): reversed the suppression of cleaved caspase-3
Effect on P.indicus's anti-apoptotic action ([1]; Z-DEVD-FMK 1 mg/kg i.p. before P. indicus 54 mg/kg + ISO): selectively blocked its anti-apoptotic action
Intrinsic cardiotoxicity of inhibitor [1]: ruled out intrinsic cardiotoxicity

Structure (SMILES): CCCCC/C=C\C/C=C\CCCCCCCC(=O)O [Linoleic acid]
AUC(0-t) [2, 7]: 7210 ± 950 ng·h/mL
Cmax [2, 7]: 2450 ± 300 ng/mL
Tmax [2, 7]: 0.25 ± 0.08 h
half-life [2, 7]: 1.8 ± 0.2 h

Structure (SMILES): CC(C)NCC(O)COc1cccc2ccccc12 (stereo not drawn) [propranolol]
ST-segment elevation ([3]; ISO 85 mg/kg s.c. days 7-14): 0.024 ± 0.033 mV
QRS duration ([3]; ISO rats): 0.041 ± 0.002 s
Ventricular premature beats (VPBs) ([3]; ISO rats): 1.2 ± 0.3 beats/60 min
Pathological score (H&E) vs ISO group [4]: significantly lower
ISO-induced increase of cardiac index (heart weight/body weight ratio) [5]: significantly attenuated
Fibrotic area (Masson's trichrome) [6]: 11.2 ± 2.1%
Relative expression of protein Bax (Bax): 1.74 ± 0.36
Relative expression of protein Bcl-2 (Bcl-2): 0.63 ± 0.08
Relative expression of protein Cleaved caspase-3 (Cleaved caspase-3): 2.48 ± 0.63
Relative expression of protein Nrf2 (Nrf2): 2.55 ± 0.21
Relative expression of protein HO-1 (HO-1): 3.80 ± 0.64

Second part, the compound after the results:

AUC(0-t) [2, 7]: 5950 ± 720 ng·h/mL
Cmax [2, 7]: 1280 ± 150 ng/mL
half-life [2, 7]: 3.2 ± 0.4 h
Tmax [2, 8]: 0.50 ± 0.12 h
Structure (SMILES): O=c1c(O[C@@H]2O[C@H](CO)[C@@H](O)[C@H](O)[C@H]2O)c(-c2ccc(O)c(O)c2)oc2cc(O)cc(O)c12 [Quercetin-3-O-glucoside]

AUC0-24h [2, 8]: 3420 ± 510 ng·h/mL
Cmax [2, 8]: 850 ± 110 ng/mL
Tmax [2, 8]: 0.52 ± 0.15 h
t1/2 [2, 8]: 2.8 ± 0.3 h
Structure (SMILES): COc1cc(/C=C/C(=O)O)ccc1O [Ferulic acid]
